According to article PMC4267758 (Journal of molecular biology, 2014):
“Also recorded” adds a separate entry of the source. Read-outs that look alike come from different tables or passages of the source. Where no end group is shown, it is not given here. The star is where a group is joined. MTSL = methane thiosulphonate spin label, CC1(C)C=C(CS*)C(C)(C)N1[O]

What was measured:
[1] = test system: Pyk2-FAT; test: Isothermal titration calorimetry; format: binding, human
In short: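 Human Pyk2 FAT domain (residues 871–1005) with an N-terminal His6 tag, expressed in E. coli BL21(DE3) and purified by Ni-affinity then gel filtration. The cell held 10 μM protein in 20 mM MES, pH 6.2. The syringe held chicken paxillin LD-motif peptides (100 μM) or the His-tagged paxillin 133–290 fragment (50 μM). Solutions degassed; 2 μl injections, 120 s apart, at 25°C. Ligand-into-buffer heats subtracted. Fits used one-site or two-site sequential models. Run in duplicate.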

[2] = test system: Pyk2-FAT; test: Sedimentation equilibrium AUC; format: binding, human; details: AUC-SE; for Kd: two site hetero-association model (A+B+B↔ABB), 1:2 Pyk2-FAT to peptide, 20 mM MES, pH 6.2, 4 °C, Monte Carlo error, 500 iterations, confidence level 0.68
In short: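 Sedimentation equilibrium at 4 °C in 20 mM MES, 50 mM NaCl, pH 6.2. Rotor speeds 18.4, 26.9 and 46k rpm, equilibrium reached at 30, 26 and 18 h. Loading 35–96 μM. Absorbance read at 280 and 230 nm, 0.001 cm radial steps, 20 replicates per point. Global least-squares fit across speeds to the A+B+B↔ABB model.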

[3] = test system: Pyk2-FAT; test: NMR titration / chemical shift perturbation of 15N-labeled Pyk2-FAT; format: binding, human; details: 15N-HSQC/TROSY titration, Pyk2-FAT:ligand 1:0.2 to 1:2, 20 mM MES, pH 6.2, 305K
In short: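 15N-labeled Pyk2-FAT (400–500 μM in 20 mM MES, pH 6.2) titrated at 305 K with chicken LD peptides at protein:peptide ratios of 1:0.2 to 1:2. Peptide stocks were in dialysis buffer, pH readjusted to 6.2. 15N-HSQC spectra recorded at 600/800 MHz. Weighted shift Δav = [(ΔH² + (ΔN/5)²)/2]^1/2. For PRE, MTSL-labeled peptides were added at 1:0.2 and Iox/Ired taken after ascorbate reduction.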

[4] = test system: Pyk2-FAT; test: H/D exchange NMR of Pyk2-FAT complexes; set-up: species or system human; details: H/D exchange in D2O, fast 15N-HSQC, up to 10 h
In short: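 15N-labelled Pyk2-FAT complexes (400–500 μM, 20 mM MES pH 6.2) were lyophilized and rehydrated in D2O. FAST 1H-15N HSQC spectra were recorded at intervals up to 10 h at 305 K. HSQC spectra in H2O before and after exchange checked structural integrity.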

[5] = test system: Pyk2-FAT; test: Steady-state 1H-15N heteronuclear NOE; set-up: species or system human; details: 600 MHz, 305 K; relative to free Pyk2-FAT, loop regions
In short: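 Steady-state 1H-15N heteronuclear NOE was measured at 600 MHz, 305 K on 15N-labelled Pyk2-FAT, free and bound to LD-motif peptide. Protein was at 400–500 μM in 20 mM MES pH 6.2. NOE values were taken as peak-intensity ratios of 1H-saturated to unsaturated spectra.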

[6] = test system: Pyk2-FAT; test: Reverse NMR titration: unlabeled Pyk2-FAT added to 15N-labeled paxillin ligand; format: binding, human; details: 1H-15N HSQC/TROSY, ratios up to 1:2, 20 mM MES, pH 6.2
In short: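 Unlabelled Pyk2-FAT was titrated into a 15N-labelled ligand in 20 mM MES pH 6.2, with 15N-1H HSQC spectra at 600/800 MHz and 305 K. Ligands were an expressed chicken paxillin 139–163 peptide or His-tagged chicken paxillin 133–290. […] Ratios were 1:0.2–1:2.0.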

[7] = test system: Pyk2-FAT; test: Co-crystal structure with Pyk2-FAT; format: binding, human; details: PDB 4R32, 3.5 Å, one at H1/H4, one at H2/H3
[8] = test system: FAK-FAT; details: ref [39] (b5), [39], [40]; cited from earlier work
[9] = test system: FAT-like domain from G-protein-coupled receptor kinase-interacting protein 1 (GIT1); details: ref [41]; cited from earlier work
[10] = test system: Pyk2-FAT; test: Paramagnetic relaxation enhancement; format: binding, human; details: PRE, MTSL-labeled peptide, Pyk2-FAT:peptide 1:0.2, 20 mM MES, pH 6.2
In short: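 Single-cysteine peptide variants in 20 mM phosphate pH 7.2 were reacted with fivefold molar excess MTSL for 8 h at room temperature. They were HPLC-repurified, lyophilized and redissolved in 20 mM MES pH 6.2, then added to uniformly 15N-labelled Pyk2-FAT. The reduced reference used fivefold molar excess ascorbic acid for 1 h. Per-residue Iox/Ired peak-intensity ratios were computed, excluding prolines and overlapped peaks.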

[11] = target: Pyk2 focal adhesion-targeting (Pyk2-FAT) domain (human, UniProt Q14289 871-1005); test: NMR paramagnetic relaxation enhancement

LD2: paxillin derived peptide LD2 (chicken paxillin; residues 139–163), chemically synthesized (GSNLSELDRLLLELNAVQHNPPSGF)
relative binding at H1/H4 and H2/H3 sites of Pyk2-FAT ([1]; discussion statement, H1/H4 versus H2/H3): binds to both H1/H4 and H2/H3 sites of Pyk2-FAT equally well | affinity preference for H2/H3 site over H1/H4 site of Pyk2-FAT ([1]; from ITC and AUC studies): 5 fold | global free energy difference between first and second sites (ΔGAB and ΔGABB) ([2]; 1:2 stoichiometry, two-site hetero-association model): -3.18 kJ/mol | Delta G, single site (1:1) ([2]; single site hetero-association model, T = 277.149994K, RT = 0.551kcal/mol): -31.8 kJ/mol | Delta G, first binding site (1:2) ([2]; two site hetero-association model, first site, T = 277.149994K, RT = 0.551kcal/mol): -31.2 kJ/mol | Delta G, second binding site (both occupied) ([2]; two site hetero-association model, second site, T = 277.149994K, RT = 0.551kcal/mol): -28 kJ/mol | Kd ([2]; read-out: KAB (first site), 1:2 stoichiometry): 1.32 ± 0.02 µM | Kd ([2]; read-out: KABB (second site), 1:2 stoichiometry): 5.3 ± 0.12 µM | binding sites / site preference on Pyk2-FAT by NMR [3]: H2/H3 is the stronger binding site | amide H/D exchange protection of Pyk2-FAT in complex [4]: residues from H2/H3 and H1/H4 were protected even after 10 hrs | steady-state 1H-15N NOE of Pyk2-FAT amides upon ligand binding [5]: significantly increased relative to free Pyk2-FAT | effect of unlabeled Pyk2-FAT on resonances of 15N-labeled ligand [6]: most of the LD2 resonances were broadened beyond detection | peptide molecules bound per Pyk2-FAT in crystal [7]: two LD2 peptides bind to one molecule of Pyk2-FAT | preferred binding site on FAK-FAT [8]: specifically recognizes the H1/H4 site of FAK-FAT; also recorded: preferentially binds to the helices H1 and H4 interface (H1/H4) site | binding site on GIT1 FAT-like domain [9]: located exclusively at the H1/H4 surface

LD2MTSL: methane thiosulphonate (MTSL)-derivatized LD2 peptide (GSNLSELDRLLLELNAVC(MTSL)HNPPSGF)
H2/H3 residues of Pyk2-FAT affected by spin-labeled peptide [10]: residues from H2/H3 disappeared or showed reduced intensity

B1: spin-labeled LD2 (Q156C) peptide (peptide, UniProt P49024 139-163, looked up)
peptide: GSNLSELDRLLLELNAVC(MTSL)HNPPSGF
binding result [11]: binds
